Experimental data as given in ChEMBL document CHEMBL1143654, “Enhancement of aqueous solubility and stability employing a trans acetate axis in trans planar amine platinum compounds while maintaining the biological profile” (J Med Chem, 2005).

What was measured:
[1] = Hydrolysis rate constant of the compound; assay type: ADME
[2] = tested on: 41M; experiment: Concentration required to inhibit growth of the human ovarian cancer 41M cells by 50% after 96h exposure; assay type: functional, cell-based
[3] = tested on: 41M; experiment: Resistance factor was determined as ratio of resistance to that of sensitivity of 41M cells after 96h exposure to compound; assay type: functional, cell-based; conditions: Homo sapiens
[4] = tested on: CH1; experiment: Resistance factor was determined as ratio of resistance to that of sensitivity of CH1 cells after 96h exposure to compound; assay type: functional, cell-based; conditions: Homo sapiens
[5] = Solubility in water by sequential addition; assay type: physicochemical
In short: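 Water was added to the compound in sequential portions, with 15 min agitation after each addition. Solubility was taken as the point at which the solution was no longer clear.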

[6] = Acid dissociation constant pKa2; assay type: physicochemical
In short: (§1)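 Potentiometric titration of 10^-3 M solutions of trans-[Pt(OH)₂(L)(L')], made from the corresponding dinitrato compounds, with standardized NaOH (9.5×10^-4 M); pKa values were taken from the pH titration curves.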

[7] = Acid dissociation constant pKa1; assay type: physicochemical; in short: as §1
[8] = tested on: CH1; experiment: Concentration required to inhibit growth of the human ovarian cancer CH1 cells by 50% after 96h exposure; assay type: functional, cell-based
[9] = tested on: A2780; experiment: Concentration required to inhibit growth of the human ovarian cancer A2780 cells by 50% after 96h exposure; assay type: functional, cell-based
[10] = tested on: A2780; experiment: Resistance factor was determined as ratio of resistance to that of sensitivity of A2780 cells after 96h exposure to compound; assay type: functional, cell-based; conditions: Homo sapiens

k1 [1] | S [5] | Substance | IC50 [2] | RF [3] | RF [4] | other results
< 1e-08 s⁻¹ |  | CARBOPLATIN |  |  |  | 
0.0000518 s⁻¹ |  | CISPLATIN [listing 1 of 2 here] | 1.4 µM |  |  | 
 |  | CISPLATIN [listing 2 of 2 here] |  | 6.1 | 6.7 | 
0.00019 s⁻¹ |  | TRANSPLATIN |  |  |  | 
0.000065 s⁻¹ |  | [PtCl(dien)] |  |  |  | 
 | 21 mg/mL | trans-[Pt(OAc)2(NH3)2] |  |  |  | pKa [6]: 7.08
7.4e-07 s⁻¹ | 5.2 mg/mL | trans-[Pt(OAc)2(NH3)(iquin)] [listing 1 of 2 here] | 22 µM |  |  | pKa [7]: 3.78; pKa [6]: 6.92; IC50 [8]: 20 µM; IC50 [9]: 13 µM
 |  | trans-[Pt(OAc)2(NH3)(iquin)] [listing 2 of 2 here] |  | 0.26 | 0.37 | RF [10]: 1.69
3.7e-07 s⁻¹ | 1.6 mg/mL | trans-[Pt(OAc)2(NH3)(quin)] [listing 1 of 2 here] | 22 µM |  |  | IC50 [8]: 17 µM; IC50 [9]: 13 µM
 |  | trans-[Pt(OAc)2(NH3)(quin)] [listing 2 of 2 here] |  | 1 | 0.48 | RF [10]: 1.46
3.2e-07 s⁻¹ | 15 mg/mL | trans-[Pt(OAc)2(py)2] [listing 1 of 2 here] | 14 µM |  |  | IC50 [8]: 19 µM; IC50 [9]: 12.8 µM
 |  | trans-[Pt(OAc)2(py)2] [listing 2 of 2 here] |  | 0.32 | 0.22 | RF [10]: 0.9
